Laboratory results taken from ChEMBL document CHEMBL2331531, “Synthesis and biological evaluation of urea derivatives as highly potent and selective rho kinase inhibitors” (J Med Chem, 2013).
pIC50: −log10 of the molar value.

Key:
[1] = biological target: Rho-associated protein kinase 1 (Homo sapiens, UniProt Q13464); assay: Inhibition of ROCK1 (unknown origin) after 4 hrs by HTRF assay
[2] = Half life in human liver microsomes; format: ADME, Microsome
CYP1A2 = biological target: T1, CYP1A2 (Homo sapiens, UniProt P05177); assay: Inhibition of CYP1A2 (unknown origin)-mediated phenaceten demethylation to acetaminophen at 10 uM relative to control; format: ADME; details: probe phenacetin (printed: phenaceten)
T1 sequence (P05177 whole entry): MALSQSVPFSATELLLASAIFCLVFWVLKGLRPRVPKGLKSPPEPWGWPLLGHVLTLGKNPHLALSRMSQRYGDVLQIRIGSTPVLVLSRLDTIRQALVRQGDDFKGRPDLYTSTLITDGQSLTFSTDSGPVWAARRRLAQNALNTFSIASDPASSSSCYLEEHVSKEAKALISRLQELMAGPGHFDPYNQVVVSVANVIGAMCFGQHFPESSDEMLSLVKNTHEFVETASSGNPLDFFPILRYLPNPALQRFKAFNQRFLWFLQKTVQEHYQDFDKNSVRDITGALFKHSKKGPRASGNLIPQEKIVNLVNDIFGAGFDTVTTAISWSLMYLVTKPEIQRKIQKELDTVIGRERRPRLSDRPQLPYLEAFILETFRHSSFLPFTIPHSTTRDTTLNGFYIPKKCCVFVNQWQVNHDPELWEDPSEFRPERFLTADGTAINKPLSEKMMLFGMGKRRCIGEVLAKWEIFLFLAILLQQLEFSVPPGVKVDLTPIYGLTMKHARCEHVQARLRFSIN

[3] = Cmax in Sprague-Dawley rat at 1 mg/kg, iv by LC-MS/MS analysis; format: ADME, organism-based; design: dose 1 mg/kg, route intravenous; details: in vivo
CYP3A4 = CYP3A4 (Homo sapiens, UniProt P08684); assay: Inhibition of CYP3A4 (unknown origin)-mediated midazolam hydroxylation to 1'-Hydroxymidazolam at 10 uM relative to control; format: ADME; details: probe midazolam
[4] = Oral bioavailability in Sprague-Dawley rat at 2 mg/kg by LC-MS/MS analysis; format: ADME, organism-based; details: in vivo
[5] = biological target: Rho-associated protein kinase 2 (Homo sapiens, UniProt O75116); assay: Inhibition of ROCK2 (unknown origin) after 4 hrs by HTRF assay
CYP2C9 = CYP2C9 (Homo sapiens, UniProt P11712); assay: Inhibition of CYP2C9 (unknown origin)-mediated tolbutamide hydroxylation to hydroxy tolbutamide at 10 uM relative to control; format: ADME; details: probe tolbutamide
CYP2C9, sequence (P11712 whole entry): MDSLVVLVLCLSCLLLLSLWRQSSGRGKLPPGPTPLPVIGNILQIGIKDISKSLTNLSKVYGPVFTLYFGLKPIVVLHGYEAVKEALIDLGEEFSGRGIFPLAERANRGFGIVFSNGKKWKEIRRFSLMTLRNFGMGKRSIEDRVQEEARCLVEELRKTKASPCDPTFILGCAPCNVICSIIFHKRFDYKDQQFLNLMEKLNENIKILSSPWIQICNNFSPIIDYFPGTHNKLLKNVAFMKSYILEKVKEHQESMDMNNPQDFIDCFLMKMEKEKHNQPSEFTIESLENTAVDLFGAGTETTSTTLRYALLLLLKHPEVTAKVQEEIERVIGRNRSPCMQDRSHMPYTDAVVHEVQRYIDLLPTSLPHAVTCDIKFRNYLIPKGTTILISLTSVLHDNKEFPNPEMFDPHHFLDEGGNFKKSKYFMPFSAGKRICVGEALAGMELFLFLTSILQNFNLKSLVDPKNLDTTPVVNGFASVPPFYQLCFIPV

[6] = Volume of distribution in Sprague-Dawley rat at 1 mg/kg, iv by LC-MS/MS analysis; format: ADME, organism-based; design: dose 1 mg/kg, route intravenous; details: in vivo
[7] = Inhibition of ROCK-mediated myosin light chain bisphosphorylation in rat A7R5 cells after 1 hr by fluorescence assay in presence of L-alpha-lysophosphatidic acid; format: cell-based
How it was run: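 A7r5 cells in 20% FBS DMEM, plated 5000/well overnight, serum-starved 4 h in 0.05% FBS DMEM; compound 13333 nM to 18 nM final for 1 h, then 10 μM LPA 10 min; fixed, permeabilized, anti-ppMLC plus IR800 secondary; infrared scan, ppMLC signal normalized to TO-PRO-3 nuclear signal. IC50 as mean of two or more experiments.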

CYP2D6 = CYP2D6 (Homo sapiens, UniProt P10635); assay: Inhibition of CYP2D6 (unknown origin)-mediated bufuralol hydroxylation to 4'-Hydroxybufuralol at 10 uM relative to control; format: ADME; details: probe bufuralol
CYP2D6, sequence (P10635 whole entry): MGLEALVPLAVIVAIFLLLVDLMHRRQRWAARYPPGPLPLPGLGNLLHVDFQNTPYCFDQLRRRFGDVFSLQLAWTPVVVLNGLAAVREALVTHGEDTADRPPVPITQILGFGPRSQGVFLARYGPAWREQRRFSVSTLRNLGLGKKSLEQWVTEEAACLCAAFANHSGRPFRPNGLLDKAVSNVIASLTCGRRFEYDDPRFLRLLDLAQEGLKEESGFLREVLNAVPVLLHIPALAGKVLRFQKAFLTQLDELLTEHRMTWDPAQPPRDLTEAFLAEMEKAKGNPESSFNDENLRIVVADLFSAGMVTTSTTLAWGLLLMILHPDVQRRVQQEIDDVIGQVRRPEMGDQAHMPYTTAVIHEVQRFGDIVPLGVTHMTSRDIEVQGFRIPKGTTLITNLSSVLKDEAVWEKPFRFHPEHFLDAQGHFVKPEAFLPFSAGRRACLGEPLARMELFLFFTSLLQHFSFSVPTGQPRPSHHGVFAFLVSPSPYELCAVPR

[8] = Half life in Sprague-Dawley rat at 1 mg/kg, iv by LC-MS/MS analysis; format: ADME, organism-based; design: dose 1 mg/kg, route intravenous; details: in vivo
[9] = Inhibition of PKA (unknown origin) after 70 mins by luminescence assay; design: species or system Homo sapiens
Rattus norvegicus = assay: (§1) AUC in Sprague-Dawley rat at 1 mg/kg, iv by LC-MS/MS analysis; format: ADME, organism-based, Plasma; design: dose 1 mg/kg, route intravenous; details: in vivo
[10] = biological target: Mitogen-activated protein kinase 10 (Homo sapiens, UniProt P53779); assay: Inhibition of JNK3 alpha1 (unknown origin) using biotinylated Flag-ATF2 as substrate after 15 mins by HTRF assay
Mitogen-activated protein kinase 10, sequence (P53779 whole entry): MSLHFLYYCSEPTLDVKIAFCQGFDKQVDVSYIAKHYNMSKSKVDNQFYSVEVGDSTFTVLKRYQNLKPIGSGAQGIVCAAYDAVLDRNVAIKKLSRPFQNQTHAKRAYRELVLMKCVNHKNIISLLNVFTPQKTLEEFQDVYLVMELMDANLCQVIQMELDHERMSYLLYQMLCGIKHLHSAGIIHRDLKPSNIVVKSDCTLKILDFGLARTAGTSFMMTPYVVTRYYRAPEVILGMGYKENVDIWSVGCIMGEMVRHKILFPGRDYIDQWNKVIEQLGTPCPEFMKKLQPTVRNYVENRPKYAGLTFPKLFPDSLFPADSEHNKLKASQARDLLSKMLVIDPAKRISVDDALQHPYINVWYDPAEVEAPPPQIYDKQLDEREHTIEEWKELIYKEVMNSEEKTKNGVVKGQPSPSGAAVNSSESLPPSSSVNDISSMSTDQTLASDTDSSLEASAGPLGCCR

[11] = biological target: Serine/threonine-protein kinase MRCK alpha (Homo sapiens, UniProt Q5VT25); assay: Inhibition of MRCKalpha (unknown origin) using LCD-AKRRRRLSSLRA-NH2 as substrate after 75 mins by luminescence assay in presence of [33P]ATP
Serine/threonine-protein kinase MRCK alpha, sequence (Q5VT25 whole entry): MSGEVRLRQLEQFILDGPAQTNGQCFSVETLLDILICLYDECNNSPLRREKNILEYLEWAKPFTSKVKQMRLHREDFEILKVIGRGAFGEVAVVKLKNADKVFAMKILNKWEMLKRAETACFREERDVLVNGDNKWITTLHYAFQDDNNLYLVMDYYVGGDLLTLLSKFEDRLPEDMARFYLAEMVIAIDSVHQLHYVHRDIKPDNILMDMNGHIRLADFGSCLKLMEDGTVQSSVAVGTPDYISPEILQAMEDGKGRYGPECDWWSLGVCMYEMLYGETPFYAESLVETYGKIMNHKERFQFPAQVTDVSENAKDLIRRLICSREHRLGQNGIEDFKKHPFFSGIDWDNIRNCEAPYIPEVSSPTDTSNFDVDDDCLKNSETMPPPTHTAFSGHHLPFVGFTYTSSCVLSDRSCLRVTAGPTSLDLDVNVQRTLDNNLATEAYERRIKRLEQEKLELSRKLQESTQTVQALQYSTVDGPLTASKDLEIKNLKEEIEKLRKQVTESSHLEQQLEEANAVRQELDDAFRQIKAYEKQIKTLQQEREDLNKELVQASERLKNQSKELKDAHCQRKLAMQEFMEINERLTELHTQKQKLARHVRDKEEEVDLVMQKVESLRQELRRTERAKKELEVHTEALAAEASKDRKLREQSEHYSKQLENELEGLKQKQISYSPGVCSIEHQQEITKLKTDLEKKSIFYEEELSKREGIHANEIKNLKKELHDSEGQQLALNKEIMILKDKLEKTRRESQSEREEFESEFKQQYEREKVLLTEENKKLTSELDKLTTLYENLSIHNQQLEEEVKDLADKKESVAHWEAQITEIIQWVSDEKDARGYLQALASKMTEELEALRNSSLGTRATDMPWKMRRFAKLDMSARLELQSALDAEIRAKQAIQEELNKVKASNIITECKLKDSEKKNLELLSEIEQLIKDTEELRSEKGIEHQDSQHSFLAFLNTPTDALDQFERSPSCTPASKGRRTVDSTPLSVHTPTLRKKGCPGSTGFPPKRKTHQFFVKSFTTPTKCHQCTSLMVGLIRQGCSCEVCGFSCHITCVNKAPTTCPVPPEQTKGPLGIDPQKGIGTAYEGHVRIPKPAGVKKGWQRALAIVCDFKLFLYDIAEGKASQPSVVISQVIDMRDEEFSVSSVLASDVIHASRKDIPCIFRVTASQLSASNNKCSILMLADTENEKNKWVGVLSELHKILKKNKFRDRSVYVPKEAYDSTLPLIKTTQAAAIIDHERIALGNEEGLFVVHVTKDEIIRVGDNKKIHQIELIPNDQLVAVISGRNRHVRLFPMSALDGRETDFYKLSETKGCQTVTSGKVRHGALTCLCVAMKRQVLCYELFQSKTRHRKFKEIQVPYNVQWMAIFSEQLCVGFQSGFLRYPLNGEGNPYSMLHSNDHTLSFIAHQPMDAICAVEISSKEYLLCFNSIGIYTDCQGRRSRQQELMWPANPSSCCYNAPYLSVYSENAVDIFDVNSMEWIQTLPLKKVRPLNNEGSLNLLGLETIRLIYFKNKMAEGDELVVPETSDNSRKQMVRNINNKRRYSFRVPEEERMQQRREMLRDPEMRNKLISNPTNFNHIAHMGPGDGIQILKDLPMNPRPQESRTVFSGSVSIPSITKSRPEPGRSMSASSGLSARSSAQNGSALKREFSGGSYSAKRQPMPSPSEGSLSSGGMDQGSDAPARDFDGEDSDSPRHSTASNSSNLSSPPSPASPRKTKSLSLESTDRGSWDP

MAP kinase p38 = MAP kinase p38 (Homo sapiens, UniProt O15264+Q15759+Q16539+P53778); assay: Inhibition of p38 (unknown origin) using biotinylated Flag-ATF2 as substrate after 30 mins by HTRF assay; format: protein assay
[12] = Clearance in Sprague-Dawley rat at 1 mg/kg, iv by LC-MS/MS analysis; format: ADME, organism-based; design: dose 1 mg/kg, route intravenous; details: in vivo
[13] = as §1; format: ADME, organism-based, Plasma; design: dose 1 mg/kg, route intravenous; details: Sprague-Dawley, plasma
[14] = Aqueous solubility in potassium phosphate buffer at pH 5.5 after 24 hrs by HPLC analysis; format: physicochemical; details: pH 5.5, 24 h
Cytochrome P450 2D6 = Cytochrome P450 2D6 (Homo sapiens, UniProt P10635); assay: Inhibition of CYP2D6 (unknown origin)-mediated bufuralol hydroxylation to 4'-Hydroxybufuralol; format: ADME
Cytochrome P450 2D6, sequence (P10635 whole entry): as the sequence (P10635 whole entry) above

Cytochrome P450 2C9 = Cytochrome P450 2C9 (Homo sapiens, UniProt P11712); assay: Inhibition of CYP2C9 (unknown origin)-mediated tolbutamide hydroxylation to hydroxy tolbutamide; format: ADME
Cytochrome P450 2C9, sequence (P11712 whole entry): as the sequence (P11712 whole entry) above

Cytochrome P450 1A2 = biological target: T2, Cytochrome P450 1A2 (Homo sapiens, UniProt P05177); assay: Inhibition of CYP1A2 (unknown origin)-mediated phenaceten demethylation to acetaminophen; format: ADME
T2 sequence (P05177 whole entry): T1 sequence (P05177 whole entry)

Cytochrome P450 3A4 = Cytochrome P450 3A4 (Homo sapiens, UniProt P08684); assay: Inhibition of CYP3A4 (unknown origin)-mediated midazolam hydroxylation to 1'-Hydroxymidazolam; format: ADME

Rho-associated protein kinase 1, sequence (Q13464 whole entry): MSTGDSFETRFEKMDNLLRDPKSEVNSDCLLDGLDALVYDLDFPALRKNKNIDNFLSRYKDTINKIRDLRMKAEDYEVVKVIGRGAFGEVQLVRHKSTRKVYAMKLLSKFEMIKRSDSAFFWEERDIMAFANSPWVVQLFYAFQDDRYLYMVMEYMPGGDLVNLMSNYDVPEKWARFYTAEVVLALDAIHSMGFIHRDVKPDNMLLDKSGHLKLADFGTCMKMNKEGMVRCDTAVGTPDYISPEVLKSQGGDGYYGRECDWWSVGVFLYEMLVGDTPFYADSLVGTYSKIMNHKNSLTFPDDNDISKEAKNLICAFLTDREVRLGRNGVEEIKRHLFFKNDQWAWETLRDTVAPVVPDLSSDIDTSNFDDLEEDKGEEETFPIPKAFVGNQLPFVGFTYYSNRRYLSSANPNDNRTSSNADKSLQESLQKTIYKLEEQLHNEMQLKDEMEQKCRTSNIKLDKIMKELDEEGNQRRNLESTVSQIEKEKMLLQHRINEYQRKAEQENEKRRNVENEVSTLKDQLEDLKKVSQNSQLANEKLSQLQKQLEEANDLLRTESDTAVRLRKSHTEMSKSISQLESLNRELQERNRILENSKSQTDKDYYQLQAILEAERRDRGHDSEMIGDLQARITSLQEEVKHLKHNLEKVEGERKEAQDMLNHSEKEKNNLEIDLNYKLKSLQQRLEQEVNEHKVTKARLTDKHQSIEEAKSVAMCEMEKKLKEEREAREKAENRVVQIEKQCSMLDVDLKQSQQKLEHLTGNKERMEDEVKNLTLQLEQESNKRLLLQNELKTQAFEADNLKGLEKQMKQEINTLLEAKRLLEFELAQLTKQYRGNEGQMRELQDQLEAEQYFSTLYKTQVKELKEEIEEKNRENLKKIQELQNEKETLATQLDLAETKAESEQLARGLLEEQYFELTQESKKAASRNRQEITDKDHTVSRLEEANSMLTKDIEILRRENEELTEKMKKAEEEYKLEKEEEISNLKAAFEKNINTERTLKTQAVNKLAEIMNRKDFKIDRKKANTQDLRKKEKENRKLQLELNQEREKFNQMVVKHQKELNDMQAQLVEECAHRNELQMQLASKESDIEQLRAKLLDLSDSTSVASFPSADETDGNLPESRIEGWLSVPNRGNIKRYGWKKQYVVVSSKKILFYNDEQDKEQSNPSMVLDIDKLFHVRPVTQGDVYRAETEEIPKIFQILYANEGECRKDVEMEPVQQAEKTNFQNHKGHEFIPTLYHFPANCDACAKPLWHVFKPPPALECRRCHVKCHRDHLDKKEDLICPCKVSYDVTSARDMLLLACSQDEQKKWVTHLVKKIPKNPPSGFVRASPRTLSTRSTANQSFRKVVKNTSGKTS

Row | Compound | pIC50 [1] | half-life [2] | inhibition at 10 µM (CYP1A2) | Cmax [3] | inhibition at 10 µM (CYP3A4) | bioavailability [4] | pIC50 [5] | inhibition at 10 µM (CYP2C9) | Vd [6] | pIC50 [7] | inhibition at 10 µM (CYP2D6) | half-life [8] | pIC50 [9] | pIC50 [10] | pIC50 [11] | IC50 (MAP kinase p38) | clearance [12] | AUC [13] | solubility [14] | other results
1 | O=C(Nc1ccc(-c2cn[nH]c2)cc1)N(CCO)Cc1ccccc1 | 7.48 | > 2 h | 9% | 1100 nM | 15% | 46% | 7.92 | 93% | 1.9 L/kg | 7.23 | 29% | 1.9 h | 6.21 | – | – | – | – | – | – | AUC (Rattus norvegicus): 3.6 µM·h
2 | O=C(Nc1ccc(-c2cn[nH]c2)cc1)NC(CCO)c1cccc(F)c1 (stereo not drawn) | 8.00 | > 2 h | -2% | 9200 nM | 23% | 28% | 8.70 | 71% | 0.7 L/kg | 7.49 | 41% | 2.1 h | 6.24 | < 4.70 | 5.19 | > 20000 nM | 4.9 mL/min/kg | 9.5 µM·h | – | –
3 | O=C(Nc1ccc(-c2cn[nH]c2)cc1)NC(CO)c1ccccc1 (stereo not drawn) | – | > 2 h | – | – | – | – | 8.70 | – | – | 6.82 | – | – | 6.41 | – | – | – | – | – | – | –
4 | CN(C)CCC(NC(=O)Nc1ccc(-c2cn[nH]c2)cc1)c1ccccc1 (stereo not drawn) | 8.22 | > 1 h | -1% | 200 nM | 10% | 0% | 8.70 | 16% | 20 L/kg | 7.40 | 59% | 2.4 h | 6.62 | – | – | – | 91 mL/min/kg | 0.5 µM·h | soluble | –
5 | CCN(Cc1cccc(OC)c1)C(=O)Nc1ccc(-c2cn[nH]c2)cc1O[C@H]1CCN(C)C1 | 8.40 | – | 9% | 1100 nM | 53% | 11% | 9.00 | 65% | 2.6 L/kg | – | 83% | 1 h | 5.17 | < 4.70 | 5.81 | > 20000 nM | 30 mL/min/kg | 1.3 µM·h | soluble | –
6 | COc1cccc(CN(CCN(C)C)C(=O)Nc2ccc(-c3cn[nH]c3)cn2)c1 | 8.00 | 0.283 h | -21% | – | 8% | – | 8.70 | 5% | – | 7.55 | 51% | – | 6.33 | – | – | – | – | – | soluble | –
7 | COc1cccc(CN(CCO)C(=O)Nc2ccc(-c3cn[nH]c3)cc2)c1 | 8.22 | 0.4 h | -23% | 3800 nM | 37% | 51% | 9.00 | 95% | 1 L/kg | 7.72 | 38% | 1.6 h | 5.52 | < 4.70 | 5.37 | > 20000 nM | 11.2 mL/min/kg | 4.2 µM·h | – | pIC50 (Cytochrome P450 2D6): 4.40; pIC50 (Cytochrome P450 2C9): 5.70; pIC50 (Cytochrome P450 1A2): < 4.00; pIC50 (Cytochrome P450 3A4): 4.46
8 | COc1cccc(CN(CCN)C(=O)Nc2ccc(-c3cn[nH]c3)cc2)c1 | – | > 2 h | – | – | – | – | > 9.00 | – | – | 8.10 | – | – | 7.14 | – | – | – | – | – | – | –
9 | COc1cccc(CN(CCN(C)C)C(=O)Nc2ccc(-c3cn[nH]c3)cc2)c1 | 8.22 | 0.567 h | -29% | 330 nM | 34% | 10% | 9.00 | 35% | 14 L/kg | 8.40 | 85% | 1 h | 6.34 | < 4.70 | 5.06 | > 20000 nM | 176 mL/min/kg | 0.2 µM·h | soluble | pIC50 (Cytochrome P450 2D6): 5.52; pIC50 (Cytochrome P450 2C9): 4.52; pIC50 (Cytochrome P450 1A2): < 4.00; pIC50 (Cytochrome P450 3A4): 4.10
10 | COc1cccc(CN(CCN2CCCC2)C(=O)Nc2ccc(-c3cn[nH]c3)cc2)c1 | 7.89 | 0.417 h | 0% | 480 nM | 34% | 0% | 8.52 | 24% | 4.4 L/kg | 8.22 | 88% | 1 h | 6.27 | < 4.70 | – | > 20000 nM | 71 mL/min/kg | 0.6 µM·h | soluble | –
11 | COc1cccc(CN(CCCN2CCCC2)C(=O)Nc2ccc(-c3cn[nH]c3)cc2)c1 | – | 0.983 h | – | – | – | – | 8.30 | – | – | 7.74 | – | – | 6.64 | – | – | – | – | – | – | –
12 | COc1cccc(CN(CCN2CCOCC2)C(=O)Nc2ccc(-c3cn[nH]c3)cc2)c1 | 7.24 | 0.05 h | -37% | 1200 nM | 51% | 4% | 7.89 | 68% | 3.5 L/kg | 6.86 | 82% | 2.2 h | 5.42 | < 4.70 | – | > 20000 nM | 63 mL/min/kg | 0.6 µM·h | soluble | –
13 | COc1cccc(CN(CCN2CCCCC2)C(=O)Nc2ccc(-c3cn[nH]c3)cc2)c1 | 7.85 | 0.183 h | 18% | 530 nM | 61% | 0% | 8.30 | 56% | 4.3 L/kg | 7.77 | 87% | 1 h | 6.47 | < 4.70 | – | > 20000 nM | 86 mL/min/kg | 0.4 µM·h | soluble | –
14 | COc1cccc(C(CCO)NC(=O)Nc2ccc(-c3cn[nH]c3)cc2)c1 (stereo not drawn) | 7.96 | 1.87 h | 3% | 12000 nM | 37% | 4% | 8.70 | 67% | 0.25 L/kg | 7.40 | 37% | 0.7 h | 5.31 | – | – | – | 5.9 mL/min/kg | 7.9 µM·h | soluble | –
15 | COc1cccc(CN(C)C(=O)Nc2ccc(-c3cn[nH]c3)cc2)c1 | 8.40 | 0.383 h | 9% | 2600 nM | 27% | 48% | 9.00 | 96% | 1.1 L/kg | – | 45% | 1 h | 5.74 | < 4.70 | 5.73 | > 20000 nM | 9.4 mL/min/kg | 5.9 µM·h | – | pIC50 (Cytochrome P450 2D6): < 4.00; pIC50 (Cytochrome P450 2C9): 6.22; pIC50 (Cytochrome P450 1A2): < 4.00; pIC50 (Cytochrome P450 3A4): < 4.00
